From ChEMBL document CHEMBL1132721, “Cyclobutane quisqualic acid analogues as selective mGluR5a metabotropic glutamic acid receptor ligands” (J Med Chem, 1999) come the findings set out here.

For test [1], the target named is Metabotropic glutamate receptor 5 (Homo sapiens, UniProt P41594). In words: Compound was tested for the stimulation of Phosphoinositide (PI) hydrolysis in BHK cells expressing mGluR5a receptor. The class given is functional, cell-based. In outline: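 BHK570 cells stably expressing mGluR5a, kept under 2 μM methotrexate selection in DMEM with 5% heat-inactivated FBS, 2 mM glutamine and 5% CO2. Grown to 60–90% confluence, then labelled 16–20 h with 1 μCi/mL [3H]-myo-inositol. PI hydrolysis was measured by the Thomsen method and normalized to 100 000 DPM of total incorporated label. Mean ± SEM of 3–6 experiments; EC50 from concentration–response curves.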

The species named for test [2] is Rattus norvegicus. In words: Inhibition of the sensitization of CA1 pyramidal neurons to depolarization by L-AP6 by the compound at a concentration of 200 uM after 20 minutes. The class given is functional, organism-based. The conditions noted are these: Pyramidal neuron.
The target of test [3] is T1, Glutamate receptor ionotropic, AMPA (Rattus norvegicus, UniProt P19490+P19491+P19492+P19493). In words: Inhibition of Ionotropic glutamate receptor AMPA mediated depolarization by the compound at a concentration of 200 uM after 20 minutes in rat.
The species entered for test [4] is Rattus norvegicus. The test can be described thus: Inhibition of the sensitization of CA1 pyramidal neurons to depolarization by L-AP6 after reversal with L-alpha-AA. The class given is functional, organism-based. The settings on record: Pyramidal neuron.
The species named for test [5] is Rattus norvegicus. The test can be described thus: Compound was tested for the stimulation of Phosphoinositide (PI) hydrolysis in rat hippocampus. The test is classed as functional, organism-based. In outline: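 Slices of neonatal (6–11-day-old) Sprague–Dawley rat hippocampus, labelled with [3H]-myo-inositol. Inositol phosphate accumulation was expressed per 100 000 DPM of total incorporated radiolabel (lipid plus soluble IP fraction) under basal conditions. Concentration–response data were fit with Hill coefficient 1. Mean ± SEM of four experiments.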

Test [6] is filed under the species Rattus norvegicus. In words: Inhibition of the sensitization of CA1 pyramidal neurons to depolarization by L-AP6 by the compound at a concentration of 200 uM before 20 minutes. The test is classed as functional, organism-based. The settings on record: Pyramidal neuron.
For test [7], the species on record is Rattus norvegicus. The test can be described thus: Inhibition of the sensitization of CA1 pyramidal neurons to depolarization by L-AP6 by the compound at a concentration of 400 uM before 20 minutes. The class given is functional, organism-based. The conditions noted are these: Pyramidal neuron.
Test [8] is filed under the species Rattus norvegicus. The test can be described thus: Inhibition of the sensitization of CA1 pyramidal neurons to depolarization by L-AP6 by the compound at a concentration of 400 uM after 20 minutes. The class given is functional, organism-based. The settings on record: Pyramidal neuron.
In test [9] the target is T1, Glutamate receptor ionotropic, AMPA. The test can be described thus: Inhibition of Ionotropic glutamate receptor AMPA mediated depolarization by the compound at a concentration of 400 uM after 20 minutes in rat.
The species entered for test [10] is Rattus norvegicus. The test can be described thus: Inhibition of the sensitization of CA1 pyramidal neurons to depolarization by L-AP6 after reversal with L-alpha-AA by the compound at a concentration of 16 uM after 4 minutes. The conditions noted are these: Pyramidal neuron. The test is classed as functional, organism-based. In outline:
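Rat hippocampal slices. The sensitization was reversed by treating the slices with 2 mM L-α-aminoadipic acid for 10 min.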

For test [11], the species on record is Rattus norvegicus. The test can be described thus: Inhibition of the sensitization of CA1 pyramidal neurons to depolarization by L-AP6 by the compound at a concentration of 16 uM after 4 minutes. The class given is functional, organism-based. The settings on record: Pyramidal neuron. In outline:
(§1)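 Rat hippocampal slices. Sensitization of CA1 neurons to phosphonate depolarization was measured in the QUIS-effect slice assay.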

The species entered for test [12] is Rattus norvegicus. The test can be described thus: Inhibition of the sensitization of CA1 pyramidal neurons to depolarization by L-AP6 by the compound at a concentration of 16 uM before 4 minutes. The conditions noted are these: Pyramidal neuron. The test is classed as functional, organism-based. In outline:
as §1

Chain of Metabotropic glutamate receptor 5 (P41594 whole entry): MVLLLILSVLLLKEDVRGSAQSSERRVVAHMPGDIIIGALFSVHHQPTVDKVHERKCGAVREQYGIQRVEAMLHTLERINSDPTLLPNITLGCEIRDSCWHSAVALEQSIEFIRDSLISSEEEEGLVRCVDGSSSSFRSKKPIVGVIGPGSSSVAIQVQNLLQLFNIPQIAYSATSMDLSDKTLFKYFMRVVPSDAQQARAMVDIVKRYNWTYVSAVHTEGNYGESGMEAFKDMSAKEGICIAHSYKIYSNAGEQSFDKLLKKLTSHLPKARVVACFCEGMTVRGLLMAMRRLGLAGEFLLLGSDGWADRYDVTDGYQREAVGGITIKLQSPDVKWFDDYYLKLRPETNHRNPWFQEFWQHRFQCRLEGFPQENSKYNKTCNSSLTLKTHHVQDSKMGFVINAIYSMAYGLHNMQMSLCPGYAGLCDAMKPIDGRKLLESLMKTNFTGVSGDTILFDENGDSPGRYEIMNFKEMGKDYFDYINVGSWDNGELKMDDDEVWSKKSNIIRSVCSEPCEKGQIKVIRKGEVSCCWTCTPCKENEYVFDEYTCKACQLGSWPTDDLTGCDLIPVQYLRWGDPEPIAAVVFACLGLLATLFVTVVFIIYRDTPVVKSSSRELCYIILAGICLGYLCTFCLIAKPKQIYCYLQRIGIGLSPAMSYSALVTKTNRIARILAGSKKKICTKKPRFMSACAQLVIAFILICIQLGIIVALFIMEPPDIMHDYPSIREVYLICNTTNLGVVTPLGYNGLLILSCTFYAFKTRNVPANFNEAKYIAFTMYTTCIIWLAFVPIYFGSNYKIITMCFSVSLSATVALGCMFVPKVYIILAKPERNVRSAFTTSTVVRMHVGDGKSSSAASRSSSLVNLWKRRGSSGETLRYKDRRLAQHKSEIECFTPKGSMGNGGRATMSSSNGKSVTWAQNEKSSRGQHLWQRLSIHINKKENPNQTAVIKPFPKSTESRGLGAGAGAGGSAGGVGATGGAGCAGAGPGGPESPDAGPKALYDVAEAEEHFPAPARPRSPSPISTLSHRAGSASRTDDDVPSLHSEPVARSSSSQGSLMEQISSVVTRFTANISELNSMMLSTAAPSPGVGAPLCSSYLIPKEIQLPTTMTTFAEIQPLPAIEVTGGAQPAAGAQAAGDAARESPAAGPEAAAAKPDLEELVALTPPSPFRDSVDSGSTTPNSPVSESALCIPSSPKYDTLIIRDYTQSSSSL

For `N[C@]1(C(=O)O)C[C@H](n2oc(=O)[nH]c2=O)C1`, the EC50 in [1] amounted to 11 µM; in [5] it was 18 µM. The IC50 in [2] was 7000 µM; in [3], 69 µM; in test [4] it was over 10000 µM; in test [6], over 10000 µM.
For the compound `N[C@]1(C(=O)O)C[C@@H](n2oc(=O)[nH]c2=O)C1`, the IC50 in [7] was over 10000 µM; in [8] it was over 10000 µM; in test [9], 390 µM. The EC50 in [1] worked out at 49 µM; in test [5], 53 µM.
For `N[C@@H](Cn1oc(=O)[nH]c1=O)C(=O)O` [QUISQUALATE], the IC50 is 1900 µM in [10], 40 µM in test [11] and over 10000 µM in [12].

One may read the EC50 as the midpoint of the concentration-response curve. Lower therefore signals greater potency. What is called IC50 is the midpoint of a concentration-inhibition curve.
